# In PMC2652879 (Clinical cancer research : an official journal of the …, 2008):
# Legend:
# [1] = Plasma pharmacokinetics of AG014447; type: in vivo, human; details: for effect of TMZ on pharmacokinetics (interaction): after a single dose or multiple doses
# [2] = AG014447 concentration in tumour biopsy homogenates; type: in vivo, human; details: samples taken 5 hours (24 hr in 3 patients) after administration
# [3] = Toxicity / dose limiting toxicity in phase I trial; type: in vivo, human; details: for dose recommended for future studies: combination, x5 every 28 days
# [4] = cited from earlier work
# [5] = target: T1, PARP (Homo sapiens, UniProt P09874); assay: PARP activity immunoassay in paired tumour biopsies of melanoma patients; type: in vivo
# How it was run: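 Chemonaive melanoma patients (part 2) received PARP inhibitor at PID with temozolomide escalated to at most 200 mg/m2; one extra level used 18 mg/m2 inhibitor plus 200 mg/m2 temozolomide. Paired biopsies were taken at baseline and after the first inhibitor dose (4, 5 or 24 h stated). PAR formation was quantified immunologically ex vivo. Activity was expressed as percentage of the same patient's pre-treatment biopsy.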
# [6] = test system: advanced solid tumors; assay: Tumour response by RECIST in phase I patients; type: in vivo, human; details: AG014699 + TMZ
# How it was run: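 Patients with advanced solid tumours received a daily 30 min IV infusion of test compound followed by oral temozolomide for 5 consecutive days, repeated every 28 days. Response was assessed by RECIST every 2 cycles, and patients completing 2 cycles were evaluable.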
# [7] = test system: PARP; details: most efficacious dose of AG014699 combined with TMZ; cited from earlier work
# [8] = test system: SW620 tumours; details: most efficacious dose of AG014699 combined with TMZ; animals bearing SW620 tumours; cited from earlier work
# [9] = target: T1, PARP; assay: PARP activity immunoassay ex vivo in peripheral blood lymphocytes
# How it was run: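 Patients with solid tumours (part 1) got one IV dose of PARP inhibitor on day -7, then temozolomide 100 mg/m2/day x5 q28 days with the inhibitor, over 5 escalating dose levels. PBLs were sampled at baseline, end of infusion, 4-6 h and 24 h on days -7, 1 and 4 of cycle 1, plus day 8 at PID. PAR formation was quantified immunologically ex vivo. PID: maximal (≥50%) activity reduction at 24 h, with no gain over the preceding dose.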
# [10] = test system: DNA strand breaks in PBLs; assay: Alkaline Comet assay for DNA strand breaks in PBLs of patients; type: in vivo, human
# How it was run: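 Alkaline Comet assay (modified Olive method) on peripheral blood mononuclear cells, with slides stained with SYBR gold. Blood was sampled in cycle 1 before, 4 h and 24 h after temozolomide, following a daily 30 min IV infusion of test compound. For each sample, 50 cells from two slides were scored for % tail DNA and Olive tail moment, and means were taken. Readings were averaged by dose cohort (up to 6 patients).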
# [11] = test system: metastatic melanoma; details: phase II, AG014699 with TMZ, preliminary results; cited from earlier work
# T1 sequence (P09874 whole entry): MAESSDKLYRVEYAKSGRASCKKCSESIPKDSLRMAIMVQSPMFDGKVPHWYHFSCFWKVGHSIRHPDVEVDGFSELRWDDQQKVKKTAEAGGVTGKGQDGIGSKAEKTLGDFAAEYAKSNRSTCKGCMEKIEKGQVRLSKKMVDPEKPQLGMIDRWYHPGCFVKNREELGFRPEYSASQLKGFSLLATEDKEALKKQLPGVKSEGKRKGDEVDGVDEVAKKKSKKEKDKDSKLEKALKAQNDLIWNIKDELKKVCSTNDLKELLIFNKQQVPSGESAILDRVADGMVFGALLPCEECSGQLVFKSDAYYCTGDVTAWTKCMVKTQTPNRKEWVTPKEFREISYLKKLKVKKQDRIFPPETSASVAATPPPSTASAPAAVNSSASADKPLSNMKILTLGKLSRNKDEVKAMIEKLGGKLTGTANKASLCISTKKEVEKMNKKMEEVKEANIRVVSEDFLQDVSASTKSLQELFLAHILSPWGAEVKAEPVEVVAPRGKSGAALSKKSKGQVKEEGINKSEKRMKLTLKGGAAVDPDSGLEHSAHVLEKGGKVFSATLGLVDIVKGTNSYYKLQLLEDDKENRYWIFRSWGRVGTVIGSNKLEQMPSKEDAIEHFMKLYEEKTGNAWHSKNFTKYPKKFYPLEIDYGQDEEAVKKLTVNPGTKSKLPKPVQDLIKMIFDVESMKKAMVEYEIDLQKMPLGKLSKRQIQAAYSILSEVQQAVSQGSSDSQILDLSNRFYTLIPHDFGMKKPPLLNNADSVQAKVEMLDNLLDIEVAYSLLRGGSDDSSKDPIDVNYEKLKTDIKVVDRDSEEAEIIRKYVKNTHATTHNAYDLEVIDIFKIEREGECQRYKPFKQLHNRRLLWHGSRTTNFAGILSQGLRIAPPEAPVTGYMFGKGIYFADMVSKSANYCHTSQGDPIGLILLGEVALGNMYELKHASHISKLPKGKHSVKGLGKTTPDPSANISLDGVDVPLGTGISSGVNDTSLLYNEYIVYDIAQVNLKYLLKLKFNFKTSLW
smiles,measurement,setting,value
CNCc1ccc(-c2[nH]c3cc(F)cc4c3c2CCNC4=O)cc1 [AG014447],effect of TMZ on pharmacokinetics (interaction),[1]; listed as AG-014447,no evidence that TMZ has an effect
same,mean terminal half-life (CV%),[1]; mean for the treated population,9.5 (50.4) hours
same,"concentration in tumour biopsy homogenates, range",[2],5-110 ng/g tumour protein
"Cn1nnc2c(C(N)=O)ncn2c1=O [Temozolomide, reference compound]",Recommended dose,[3]; combination with AG014699,200 mg/m2
same,dose recommended for future studies,[3],200 mg/m^2/day
same,tolerability,[4]; TMZ 200 mg/m^2/day,well tolerated
same,toxicity,[4]; TMZ 225 mg/m^2/day,significant myelosuppression
CNCc1ccc(-c2[nH]c3cc(F)cc4c3c2CCNC4=O)cc1 [AG014699],Mean tumor PARP inhibition,[5]; at 5 hours,92%
same,"tumor PARP inhibition, range",[5]; at 5 hours,46 - 97%
same,PARP inhibition in paired tumour biopsies,"[5]; part 2, all biopsies, 12 and 18 mg/m^2",> 50%
same,tumour response in patients with metastatic melanoma,[6]; no prior chemotherapy for melanoma,one documented complete and one partial response
same,tumour response in a patient with a desmoid tumour,[6]; previously treated with surgery and imatinib,a further partial response
same,pharmacokinetic linearity,"[1]; 1-18 mg/m^2, 30 minute IV infusion",linear
same,exposure (AUC0-24hr) in predicted extensive vs poor CYP2D6 metabolism,"[1]; CYP2D6 genotype *4,*4 vs wild type/heterozygous",similar
same,effect of TMZ on pharmacokinetics (interaction),[1],no interaction
same,t^1/2 mean,"[1]; cohort 2, 699 dose 2 mg/m^2 (n=3), TMZ dose 100, day 1",3.8 h
same,t^1/2 mean,"[1]; cohort 2, 699 dose 2 mg/m^2 (n=3), TMZ dose 100, day 4",8.0 h
same,t^1/2 mean,"[1]; cohort 2, 699 dose 2 mg/m^2 (n=3), TMZ dose 100, day -7",6.9 h
same,t^1/2 mean,"[1]; cohort 3, 699 dose 4 mg/m^2 (n=3), TMZ dose 100, day 1",10.6 h
same,t^1/2 mean,"[1]; cohort 3, 699 dose 4 mg/m^2 (n=3), TMZ dose 100, day 4",10.9 h
same,t^1/2 mean,"[1]; cohort 3, 699 dose 4 mg/m^2 (n=3), TMZ dose 100, day -7",23.2 h
same,t^1/2 mean,"[1]; cohort 4, 699 dose 8 mg/m^2 (n=4), TMZ dose 100, day 1",13.9 h
same,t^1/2 mean,"[1]; cohort 4, 699 dose 8 mg/m^2 (n=4), TMZ dose 100, day 4",18.3 h
same,t^1/2 mean,"[1]; cohort 4, 699 dose 8 mg/m^2 (n=4), TMZ dose 100, day -7",19.9 h
same,t^1/2 mean,"[1]; cohort 5-8, 699 dose 12 mg/m^2 (n=12), TMZ dose 100-200, day 1",15.0 h
same,t^1/2 mean,"[1]; cohort 5-8, 699 dose 12 mg/m^2 (n=12), TMZ dose 100-200, day 4",16.8 h
same,t^1/2 mean,"[1]; cohort 5-8, 699 dose 12 mg/m^2 (n=12), TMZ dose 100-200, day -7",11.5 h
same,t^1/2 mean,"[1]; cohort 9, 699 dose 18 mg/m^2 (n=6), TMZ dose 200, day 1",16.0 h
same,t^1/2 mean,"[1]; cohort 9, 699 dose 18 mg/m^2 (n=6), TMZ dose 200, day 4",15.2 h
same,t^1/2 mean,"[1]; cohort 9, 699 dose 18 mg/m^2 (n=6), TMZ dose 200, day -7",13.1 h
same,inter-subject variability of normalized AUC0-24h,[1]; normalized for actual dose and for mg/m^2 dose (both cases),54%
same,xenograft PARP inhibition,[7],50%
same,antitumour efficacy,[8],cures were seen
same,"PBL PARP enzyme activity recovered, of baseline","[9]; 12 mg/m^2/day, cycle 1 day 8, 72 hours after the last dose",~50%
same,PARP inhibition in PBLs,"[9]; all AG014699 dose levels, at the end of infusion",> 90%
same,inhibition of PBL PARP activity,[9]; at PID 12 mg/m^2,74 -97%
same,PARP-inhibitory dose (PID),"[9]; based on PBL (surrogate tissue) PARP inhibition, with TMZ 100 mg/m^2 daily x 5",12 mg/m^2
same,recovery of PBL PARP activity over 24 hours,[9]; doses above 8 mg/m^2,no recovery was observed
same,recovery of PBL PARP activity over 24 hours,[9]; lower dose levels,recovery of enzyme activity over 24 hours
same,PARP-inhibitory dose (PID),"[9]; part 1, 5 dose levels, TMZ 100 mg/m^2/day",12 mg/m^2/day
same,mean increase in Comet tail size at 24 h vs 4 h,"[10]; Day 1, PARP inhibitory doses (12-18 mg/m^2) with TMZ, p=0.03",3%
same,mean decrease in Comet tail size at 24 h vs 4 h,"[10]; Day 1, lower doses (1-8 mg/m^2) with TMZ",8%
same,DNA single strand breaks (SSB),[10]; all patients treated at PID,increases in DNA SSB
same,DNA damage in PBLs (Comet analysis),[10]; patients treated with AG014699 and TMZ,evidence of DNA damage in all patients
same,dose limiting toxicity observed,[3]; AG014699 18 mg/m^2/day given with TMZ 200 mg/m^2/day,Myelosuppression
same,DLTs and other grade 3/4 toxicity,"[3]; Part 1 cohort 1, AG014699 1 mg/m^2 + TMZ 100 mg/m^2, 3 patients, 30 cycles",None
same,DLTs and other grade 3/4 toxicity,"[3]; Part 1 cohort 2, AG014699 2 mg/m^2 + TMZ 100 mg/m^2, 4 patients, 11 cycles",None
same,DLTs and other grade 3/4 toxicity,"[3]; Part 1 cohort 3, AG014699 4 mg/m^2 + TMZ 100 mg/m^2, 4 patients, 20 cycles",None
same,DLTs and other grade 3/4 toxicity,"[3]; Part 1 cohort 4, AG014699 8 mg/m^2 + TMZ 100 mg/m^2, 4 patients, 5 cycles",None
same,DLTs and other grade 3/4 toxicity,"[3]; Part 1 cohort 5, AG014699 12 mg/m^2 + TMZ 100 mg/m^2, 3 patients, 11 cycles",None
same,DLTs and other grade 3/4 toxicity,"[3]; Part 2 cohort 6, AG014699 12 mg/m^2 + TMZ 135 mg/m^2, 3 patients, 6 cycles",None
same,DLTs and other grade 3/4 toxicity,"[3]; Part 2 cohort 7, AG014699 12 mg/m^2 + TMZ 170 mg/m^2, 3 patients, 10 cycles",None
same,DLTs and other grade 3/4 toxicity,"[3]; Part 2 cohort 8, AG014699 12 mg/m^2 + TMZ 200 mg/m^2, 3 patients, 16 cycles",None
same,Recommended dose,[3]; combination with temozolomide,12 mg/m^2
same,dose recommended for future studies,[3],12 mg/m^2/day
same,DLT,"[3]; part 2, PARP inhibitory dose of AG014699 with 200 mg/m^2 temozolomide",without DLT
same,tolerability of the combination with temozolomide,"[3]; patients, no toxic deaths",well tolerated
same,toxicity attributable to AG014699 alone,"[3]; patients, single agent",No toxicity of any kind
same,partial response rate,[11],17%
same,patients having stable disease for 6 months or more,[11],17%
